Assay outcomes: PubChem, Johns Hopkins Ion Channel Center
Rows were chosen to be rich in hits. Some 3.5% of all compounds tested hit in one or more screens of this group.
MrgX1 PAM: human MrgX1 positive allosteric modulation, primary screen. 310,000 compounds, 0.63% hits. Q96LB2. MrgX1-HEK293, Fluo-4 calcium flux, FDSS; hits give high values. AID 588675. B-score at 10 µM;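 active means plate-corrected calcium response at least 3 library SD above typical, normal starting fluorescence, not activating the receptor alone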;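 further: compound read alongside a low EC10 to EC30 dose of BAM8-22 agonist; peak minus trough fluorescence over baseline measured at the second addition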
Target sequence (Q96LB2 whole entry, looked up): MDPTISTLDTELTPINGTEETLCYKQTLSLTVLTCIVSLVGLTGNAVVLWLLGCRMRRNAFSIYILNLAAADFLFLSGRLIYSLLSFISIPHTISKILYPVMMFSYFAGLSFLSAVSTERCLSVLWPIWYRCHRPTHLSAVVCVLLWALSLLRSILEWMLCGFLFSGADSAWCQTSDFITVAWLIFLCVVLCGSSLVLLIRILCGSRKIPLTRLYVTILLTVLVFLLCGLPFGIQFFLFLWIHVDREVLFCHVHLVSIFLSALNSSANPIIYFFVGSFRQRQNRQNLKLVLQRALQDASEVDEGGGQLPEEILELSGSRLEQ
RGS4 inh: inhibitors of human RGS4. P49798. HEK293 M3R/RGS4 inducible, Fluo-4 calcium flux; hits give high values; triggered by carbachol at its EC20. B-score at 10 µM. 310,000 compounds, 0.45% hits;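 active means B-score, a plate-corrected calcium signal, over three deviations above library mean, with baseline fluorescence within five deviations of library mean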;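 further: RGS4 expression induced by doxycycline in cells with stable M3 receptor; B-score is computed from the integrated fluorescence ratio over baseline after carbachol; higher B-score means a larger calcium signal and so more RGS4 inhibition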
Target sequence (P49798 whole entry, looked up): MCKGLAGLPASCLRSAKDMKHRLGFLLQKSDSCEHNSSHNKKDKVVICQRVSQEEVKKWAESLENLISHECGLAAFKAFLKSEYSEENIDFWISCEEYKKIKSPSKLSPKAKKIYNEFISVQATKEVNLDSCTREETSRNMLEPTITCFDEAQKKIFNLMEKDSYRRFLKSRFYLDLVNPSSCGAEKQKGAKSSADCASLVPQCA
MrgX1 agonist: activates human MrgX1 receptor signaling. Q96LB2. MrgX1-HEK293 cells, Fluo-4 calcium fluorescence, agonist mode; hits give high values. B-score at 10 µM. 310,000 compounds, 0.44% hits. AID 588627;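 active means calcium response B-score plate-corrected fluorescence ratio at least 3 library SD, with starting fluorescence B-score inside 5 SD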
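Test system: HEK293 cells stably expressing human MrgX1 receptor; amount: 15,000 cells per well; doses: compound delivered in addition one of three; times: overnight plating before 1 h dye loading; detection: Fluo-4 NW calcium-flux fluorescence, kinetic read; read-out basis: B-scored fluorescence response ratio; controls: positive and negative controls per plate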
MrgX1 antagonist: antagonists of human MrgX1 receptor; Q96LB2; MRGX1-HEK293 calcium flux, Fluo-4, BAM8-22 antagonism; hits give low values; B-score at 10 µM; 310,000 compounds, 1.3% hits;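 active means calcium-response B-score plate-corrected more than 3 library SD below zero, starting fluorescence within 5 deviations, no agonist response on first addition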;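 further: peak minus trough fluorescence over baseline after final BAM8-22 challenge near maximal dose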
RGS4 pot: potentiators or activators of RGS4; HEK293 M3R/inducible RGS4, carbachol calcium flux Fluo4; hits give low values; B-score at 10 µM; 310,000 compounds, 0.92% hits;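 active means B-score of the integrated calcium signal more than 4 SD below the library mean, with starting fluorescence not abnormally high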;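 further: negative B-score means reduced calcium response which marks RGS4 activation or potentiation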
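test system = HEK293 cells with stable M3R and inducible RGS4 | schedule = recording 10 s baseline at 1 Hz, 100 s post-agonist | technique = Fluo4-AM (2 µM) calcium-flux fluorescence, kinetic read | measure = Agonist-evoked peak-minus-minimum fluorescence over baseline, integrated ratio, B score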
Numbers without * were called inactive.

Results for Cc1ccsc1/C=C1/C(=O)NN(c2ccccc2)C1=O ?
MrgX1 PAM: inactive; RGS4 inh: inactive; MrgX1 agonist: 33.4*; MrgX1 antagonist: inactive; RGS4 pot: inactive

What do the screens show for `Cc1nn(-c2ccccc2)c(C)c1/C=N/NC(=O)c1cc(-c2cccs2)[nH]n1`?
MrgX1 PAM: inactive; RGS4 inh: inactive; MrgX1 agonist: inactive; MrgX1 antagonist: inactive; RGS4 pot: inactive

Results for Cc1cccc(C)c1NC(=O)CNC(=O)C(Cc1ccccc1)NC(=O)c1ccccc1 (configuration not stated) ?
MrgX1 PAM: inactive; RGS4 inh: inactive; MrgX1 agonist: inactive; MrgX1 antagonist: inactive; RGS4 pot: inactive

What do the screens show for `CC1CCN(CCCCOc2ccc(C(=O)c3ccccc3)cc2)CC1`?
MrgX1 PAM: inactive; RGS4 inh: inactive; MrgX1 agonist: inactive; MrgX1 antagonist: inactive; RGS4 pot: -9.56*

What do the screens show for `CCN(CC)CC#CCOC(=O)C(O)(c1ccccc1)C1CCCCC1` (configuration not stated)?
MrgX1 PAM: inactive; RGS4 inh: inactive; MrgX1 agonist: inactive; MrgX1 antagonist: inactive; RGS4 pot: -7.02*

How did Cc1nn(-c2ccccc2)c(C)c1/C=N/NC(=O)c1cc(-c2ccc(Cl)s2)[nH]n1 do in these assays?
MrgX1 PAM: inactive; RGS4 inh: inactive; MrgX1 agonist: inactive; MrgX1 antagonist: inactive; RGS4 pot: -7.77*

How did CCC(=O)O[C@]1(C(=O)SCF)[C@H](C)C[C@H]2[C@@H]3C[C@H](F)C4=CC(=O)C=C[C@]4(C)[C@@]3(F)[C@@H](O)C[C@@]21C do in these assays?
MrgX1 PAM: inactive; RGS4 inh: inactive; MrgX1 agonist: inactive; MrgX1 antagonist: -6.21*; RGS4 pot: inactive

How did COc1ccc(C2=CC(=O)CC(c3ccc(F)cc3)C2)cn1 (configuration not stated) do in these assays?
MrgX1 PAM: 10.5*; RGS4 inh: inactive; MrgX1 agonist: inactive; MrgX1 antagonist: inactive; RGS4 pot: inactive

What do the screens show for `CCCCCCCCNC(C)C(O)c1ccc(SC(C)C)cc1` (configuration not stated)?
MrgX1 PAM: inactive; RGS4 inh: inactive; MrgX1 agonist: inactive; MrgX1 antagonist: inactive; RGS4 pot: -6.95*

How did CC(C)(C)c1ccc(S(=O)(=O)N2CCN(CC(=O)NC(=O)NC3CCCCC3)CC2)cc1 do in these assays?
MrgX1 PAM: inactive; RGS4 inh: inactive; MrgX1 agonist: inactive; MrgX1 antagonist: inactive; RGS4 pot: inactive

Results for Nc1nc(Cl)cc(NCCc2ccccc2)n1 ?
MrgX1 PAM: inactive; RGS4 inh: inactive; MrgX1 agonist: inactive; MrgX1 antagonist: inactive; RGS4 pot: inactive

How did COc1cccc(N2CCc3c(C)nc4ccc(Cl)cc4c32)c1 do in these assays?
MrgX1 PAM: inactive; RGS4 inh: inactive; MrgX1 agonist: inactive; MrgX1 antagonist: inactive; RGS4 pot: -7.48*

How did Oc1ccc2ccccc2c1CN1CCN(c2ccccc2F)CC1 do in these assays?
RGS4 inh: inactive; RGS4 pot: inactive

How did Cc1ccc(OCC(=O)Nc2ccccc2C(=O)N2CCCC2)cc1 do in these assays?
MrgX1 PAM: inactive; RGS4 inh: inactive; MrgX1 agonist: inactive; MrgX1 antagonist: inactive; RGS4 pot: inactive

Results for O=C(CC(=O)c1ccccc1)Nc1ccccc1C(F)(F)F ?
MrgX1 PAM: inactive; RGS4 inh: inactive; MrgX1 agonist: inactive; MrgX1 antagonist: inactive; RGS4 pot: inactive

Results for O=C(CSCc1ccco1)c1ccc(Cl)s1 ?
MrgX1 PAM: inactive; RGS4 inh: inactive; MrgX1 agonist: inactive; MrgX1 antagonist: inactive; RGS4 pot: inactive

Results for O=C(CCCSc1ccccc1)Nc1nc(-c2ccco2)c(-c2ccco2)s1 ?
MrgX1 PAM: inactive; RGS4 inh: inactive; MrgX1 agonist: inactive; MrgX1 antagonist: inactive; RGS4 pot: inactive

What do the screens show for `O=C(N/N=C/c1cccnc1)c1cc(Br)ccc1O`?
MrgX1 PAM: inactive; RGS4 inh: inactive; MrgX1 agonist: inactive; MrgX1 antagonist: inactive; RGS4 pot: inactive

How did Cc1cccc(NC(=O)[C@@H]2CCCN2C(=O)OC(C)(C)C)c1C do in these assays?
MrgX1 PAM: inactive; RGS4 inh: inactive; MrgX1 agonist: inactive; MrgX1 antagonist: inactive; RGS4 pot: inactive

What do the screens show for `CCOC(=O)/C(C#N)=C/c1cn(CCC(=O)O)nc1-c1ccc(OC)cc1`?
MrgX1 PAM: inactive; RGS4 inh: inactive; MrgX1 agonist: inactive; MrgX1 antagonist: inactive; RGS4 pot: inactive

What do the screens show for `CCNC(=S)N/N=C(\C)c1ccc(Cl)s1`?
MrgX1 PAM: inactive; RGS4 inh: inactive; MrgX1 agonist: inactive; MrgX1 antagonist: inactive; RGS4 pot: -7.13*

What do the screens show for `CCC[N+]1(CC#CC(O)(c2ccccc2)C2CCCCC2)CCCCC1` (configuration not stated)?
MrgX1 PAM: inactive; RGS4 inh: inactive; MrgX1 agonist: inactive; MrgX1 antagonist: inactive; RGS4 pot: -8.15*

Results for Cc1cc(/C=C(/C#N)c2nc3ccccc3[nH]2)c(C)n1-c1cccc([N+](=O)[O-])c1 ?
MrgX1 PAM: inactive; RGS4 inh: inactive; MrgX1 agonist: inactive; MrgX1 antagonist: inactive; RGS4 pot: -7.13*

How did COc1ccc(C(CC(=O)c2ccc(C)cc2)Nc2ccc([N+](=O)[O-])cc2)cc1 (configuration not stated) do in these assays?
MrgX1 PAM: inactive; RGS4 inh: inactive; MrgX1 agonist: inactive; MrgX1 antagonist: inactive; RGS4 pot: inactive

How did COc1ccc2oc(C(=O)OCC(=O)N(C)c3c(N)n(Cc4ccccc4)c(=O)[nH]c3=O)c(C)c2c1 do in these assays?
MrgX1 PAM: inactive; RGS4 inh: inactive; MrgX1 agonist: inactive; MrgX1 antagonist: inactive; RGS4 pot: inactive

Results for S=C(Nc1cccc(Cl)c1)Nc1ccccc1Oc1ccccc1 ?
MrgX1 PAM: inactive; RGS4 inh: inactive; MrgX1 agonist: inactive; MrgX1 antagonist: -5.83*; RGS4 pot: inactive

What do the screens show for `CCn1c(CSc2nnc(-c3ccncc3)n2C)nc2cc(C(=O)O)ccc21`?
MrgX1 PAM: inactive; RGS4 inh: inactive; MrgX1 agonist: inactive; MrgX1 antagonist: inactive; RGS4 pot: inactive

Results for CC1(C)CC(=O)C/C(=N/NC(=O)COc2ccc3ccccc3c2Br)C1 ?
MrgX1 PAM: inactive; RGS4 inh: inactive; MrgX1 agonist: inactive; MrgX1 antagonist: -8*; RGS4 pot: inactive

What do the screens show for `CCOc1ccc(NC2=C(OC)C(=O)c3ccccc3C2=O)cc1`?
MrgX1 PAM: 7.35*; RGS4 inh: inactive; MrgX1 agonist: inactive; MrgX1 antagonist: inactive; RGS4 pot: inactive
